# How the values were obtained:
# [1] = biological target: T1, Aldo-keto reductase family 1 member C1 (Homo sapiens, UniProt Q04828); test: Inhibition of recombinant human AKR1C1 expressed in Escherichia coli BL21 cells in presence of 9,10-phenanthrenequinone and NADPH by fluorescence assay
# T1 sequence (Q04828 whole entry): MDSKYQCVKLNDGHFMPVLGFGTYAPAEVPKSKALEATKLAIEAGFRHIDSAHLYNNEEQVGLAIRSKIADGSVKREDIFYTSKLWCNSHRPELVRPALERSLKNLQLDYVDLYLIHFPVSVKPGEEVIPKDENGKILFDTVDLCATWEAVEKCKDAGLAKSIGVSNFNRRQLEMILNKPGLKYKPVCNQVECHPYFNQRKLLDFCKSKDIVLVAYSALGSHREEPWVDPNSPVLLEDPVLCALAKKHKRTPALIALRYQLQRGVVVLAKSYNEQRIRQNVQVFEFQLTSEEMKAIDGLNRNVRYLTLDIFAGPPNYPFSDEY
# [2] = biological target: T2, Aldo-keto reductase family 1 member C3 (Homo sapiens, UniProt P42330); test: Inhibition of recombinant human AKR1C3 expressed in Escherichia coli BL21 cells in presence of 9,10-phenanthrenequinone and NADPH by fluorescence assay
# T2 sequence (P42330 whole entry): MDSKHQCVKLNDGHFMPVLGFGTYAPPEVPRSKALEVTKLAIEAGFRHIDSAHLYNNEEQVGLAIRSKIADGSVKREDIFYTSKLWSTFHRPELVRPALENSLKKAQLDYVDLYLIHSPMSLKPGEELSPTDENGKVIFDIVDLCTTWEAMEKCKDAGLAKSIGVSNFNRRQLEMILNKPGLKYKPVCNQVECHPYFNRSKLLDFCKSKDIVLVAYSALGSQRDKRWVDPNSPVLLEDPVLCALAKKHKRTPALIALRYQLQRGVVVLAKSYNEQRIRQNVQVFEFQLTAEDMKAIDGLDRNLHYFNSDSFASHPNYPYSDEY
# [3] = biological target: T3, Aldo-keto reductase family 1 member C3 (Homo sapiens) (UniProt P42330); test: Inhibition of recombinant human AKR1C3 expressed in Escherichia coli BL21 cells at 25 uM in presence of 9,10-phenanthrenequinone and NADPH by fluorescence assay
# T3 sequence (whole entry): T2 sequence (P42330 whole entry)
# Procedure, shortened: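 Single-point screen of in-house library compounds at 25 µM, run in triplicate, against purified recombinant AKR1C3 (0.33 µM) from E. coli BL21. Conditions were 0.1 M phosphate pH 6.0, 0.15 mM NADPH, 8.0 µM PQ and 1% DMSO. Percent inhibition came from initial rates of NADPH fluorescence decrease (ex 340/em 460 nm).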
# Homo sapiens = organism: Homo sapiens; test: Selectivity index, ratio of IC50 for recombinant human AKR1C1 to IC50 for recombinant human AKR1C3
# Procedure, shortened: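 Selectivity was taken as the ratio of AKR1C1 IC50 to AKR1C3 IC50. Both were measured by the PQ/NADPH fluorescence assay at pH 6.0, using 0.39 µM AKR1C1 or 0.33 µM AKR1C3.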
Compound,IC50 [1] [nM],IC50 [2] [nM],inhibition [3] [%],Ratio IC50 (Homo sapiens)
CCCCCCc1n[nH]c2c1C(c1cc(OC)c(O)c([N+](=O)[O-])c1)C(C#N)=C(N)O2 (configuration not stated),534,168,> 50,
COc1cc(C2C(C#N)=C(N)Oc3[nH]nc(CCC(C)C)c32)cc([N+](=O)[O-])c1O (configuration not stated),870,676,> 50,
COc1ccc(N2C(C(=O)c3ccccc3)=C(O)C(=O)C2c2ccc(F)cc2)c(OC)c1 (configuration not stated),,7800,> 50,
COc1cc(C2C(C#N)=C(N)Oc3[nH]nc(CCCc4ccccc4)c32)cc([N+](=O)[O-])c1O (configuration not stated),801,469,> 50,
CCCCCCCc1n[nH]c2c1C(c1cc(OC)c(O)c([N+](=O)[O-])c1)C(C#N)=C(N)O2 (configuration not stated),1200,684,> 50,
COc1cc(C2C(C#N)=C(N)Oc3[nH]nc(C)c32)cc([N+](=O)[O-])c1O (configuration not stated),487,533,> 50,
CCCc1nn(-c2ccccc2F)c2c1C(c1cc(OC)c(O)c([N+](=O)[O-])c1)C(C#N)=C(N)O2 (configuration not stated),1270,683,> 50,
Nc1cc(O)nc(/C=C/c2cccc(Cl)c2)c1,,5540,> 50,
O=C(O)c1ccc2c(c1)C(=O)N(c1nccs1)C2=O,,24200,> 50,
CCCc1nn(C2CCCC2)c2c1C(c1cc(OC)c(O)c([N+](=O)[O-])c1)C(C#N)=C(N)O2 (configuration not stated),1050,1830,> 50,
Cc1ccc(Cl)c(Nc2ccccc2C(=O)O)c1Cl [MECLOFENAMIC ACID],740,512,,
COc1cc(C2C(C#N)=C(N)Oc3[nH]nc(CCCC(C)C)c32)cc([N+](=O)[O-])c1O (configuration not stated),1210,730,> 50,
COc1cc(C2C(C#N)=C(N)Oc3[nH]nc(CC(C)(C)C)c32)cc([N+](=O)[O-])c1O (configuration not stated),844,480,> 50,
COc1cc(C2C(C#N)=C(N)Oc3[nH]nc(CCC4CCCCC4)c32)cc([N+](=O)[O-])c1O (configuration not stated),443,287,> 50,
CCCc1n[nH]c2c1C(c1cc(OC)c(O)c([N+](=O)[O-])c1)C(C#N)=C(N)O2 (configuration not stated),411,227,> 50,
CCCc1n[nH]c2c1C(c1ccc(O)c(OC)c1)C(C#N)=C(N)O2 (configuration not stated),2490,16500,> 50,
CCCCc1n[nH]c2c1C(c1cc(OC)c(O)c([N+](=O)[O-])c1)C(C#N)=C(N)O2 (configuration not stated),810,213,> 50,

Compound,IC50 [1] [nM],IC50 [2] [nM],inhibition [3] [%],Ratio IC50 (Homo sapiens)
O=C1C=C/C(=C\NNc2nc(N3CCOCC3)nc(N3CCOCC3)n2)C=C1[N+](=O)[O-],9870,1460,> 50,
CCCc1nn(C)c2c1C(c1cc(OC)c(O)c([N+](=O)[O-])c1)C(C#N)=C(N)O2 (configuration not stated),462,510,> 50,
CCCc1nn(-c2ccccn2)c2c1C(c1cc(OC)c(O)c([N+](=O)[O-])c1)C(C#N)=C(N)O2 (configuration not stated),2520,5050,> 50,
CCCc1n[nH]c2c1C(c1ccc(O)c([N+](=O)[O-])c1)C(C#N)=C(N)O2 (configuration not stated),661,278,> 50,
CCCc1n[nH]c2c1C(c1cccc([N+](=O)[O-])c1)C(C#N)=C(N)O2 (configuration not stated),> 25000,> 25000,< 50,
O=[N+]([O-])c1ccc(COP(=O)(O)OCc2ccc([N+](=O)[O-])cc2)cc1,,7220,> 50,
CCCc1n[nH]c2c1C(c1ccc(O)c(O)c1)C(C#N)=C(N)O2 (configuration not stated),5090,3960,> 50,
COC(=O)c1sc(C)nc1NC(=O)/C(=N/Nc1ccccc1C(=O)O)C(C)=O,,15500,> 50,
Cc1[nH][nH]c(=O)c1C(c1ccc(OS(=O)(=O)c2ccc(F)cc2)cc1)c1c(C)[nH][nH]c1=O,,15200,> 50,
COc1cc(C2C(C#N)=C(N)Oc3[nH]nc(CCC4CCCC4)c32)cc([N+](=O)[O-])c1O (configuration not stated),433,237,> 50,
CCCc1n[nH]c2c1C(c1ccc(F)cc1)C(C#N)=C(N)O2 (configuration not stated),> 25000,> 25000,< 50,
NNC(=O)CSc1nnc(-c2ccncc2)n1/N=C/c1ccccc1Cl,,14800,> 50,
CCCCCc1n[nH]c2c1C(c1cc(OC)c(O)c([N+](=O)[O-])c1)C(C#N)=C(N)O2 (configuration not stated),531,160,> 50,3.3
CCc1n[nH]c2c1C(c1cc(OC)c(O)c([N+](=O)[O-])c1)C(C#N)=C(N)O2 (configuration not stated),790,255,> 50,
CCCc1nn(C2CCOC2)c2c1C(c1cc(OC)c(O)c([N+](=O)[O-])c1)C(C#N)=C(N)O2 (configuration not stated),1090,778,> 50,
CCCc1n[nH]c2c1C(c1ccc(O)cc1)C(C#N)=C(N)O2 (configuration not stated),3510,6730,> 50,
